ChEMBL document CHEMBL1124774, “Synthesis and biological activity of some derivatives of rifamycin P” (1990)
Values after ≈ are worked out from the molar mass of the structure shown.

Legend:
Mycobacterium gordonae [1] = assay: In vitro activity of compound against slowly growing Mycobacterium gordonae 1441; assay type: functional
Outline: (§1)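 Medium was Middlebrook 7H10 agar with 2% glycerol and 10% OADC. Organisms from Loevenstein-Jensen slants were grown in 7H9 broth with 0.5% Tween and 10% OADC, adjusted to McFarland no. 1, and spotted with a multipoint inoculator. Sealed plates were incubated at 22, 30 or 37 °C for 4-20 days depending on strain.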

[2] = test system: Mycolicibacterium fortuitum; assay: In vitro activity of compound against rapidly growing Mycobacterium fortuitum 1287; assay type: functional; outline: as §1
Streptococcus pneumoniae = assay: In vitro antibacterial activity of compound against Streptococcus pneumoniae UC 41; assay type: functional
Outline: (§2)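 Streptococcal MICs were run by twofold microdilution in Todd-Hewitt broth over 128-0.0001 µg/mL. Inoculum was 10^4 cfu/mL, with incubation at 37 °C for 18-24 h.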

[3] = test system: Mycolicibacterium fortuitum; assay: In vitro activity of compound against rapidly growing Mycobacterium fortuitum 114; assay type: functional; outline: as §1
Escherichia coli = assay: In vitro antibacterial activity of compound against Escherichia coli SKF 12140; assay type: functional
Streptococcus pyogenes [4] = assay: In vitro antibacterial activity of compound against Streptococcus pyogenes C 203 SKF 13400; assay type: functional; outline: as §2
Enterococcus faecalis = assay: In vitro antibacterial activity of compound against Streptococcus faecalis ATCC 7080.; assay type: functional
Outline: (§3)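 Twofold microdilution MIC in Iso-Sensitest broth over 128-0.0001 µg/mL. Inoculum was 10^4 cfu/mL, with incubation at 37 °C for 18-24 h.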

Mycobacterium xenopi [5] = assay: In vitro activity of compound against slowl growingy Mycobacterium xenopi 555; assay type: functional; outline: as §1
Staphylococcus aureus [6] = assay: In vitro antibacterial activity of compound against Staphylococcus aureus Tour L 165; assay type: functional; outline: as §3
Mycobacterium marinum [7] = assay: In vitro activity of compound against slowly growing Mycobacterium marinum 1388; assay type: functional; outline: as §1
[8] = test system: Mycobacterium tuberculosis; assay: In vitro antibacterial activity of compound against Mycobacterium tuberculosis H37Rv ATCC 9660; assay type: functional
[9] = test system: Mycolicibacterium fortuitum; assay: In vitro activity of compound against rapidly growing Mycobacterium fortuitum 646; assay type: functional; outline: as §1
Mycobacterium marinum [10] = assay: In vitro activity of compound against slowly growing Mycobacterium marinum 1390; assay type: functional; outline: as §1
Mycobacterium marinum [11] = assay: In vitro activity of compound against slowly growing Mycobacterium marinum 1392 h; assay type: functional; outline: as §1
Proteus vulgaris = assay: In vitro antibacterial activity of compound against Proteus vulgaris X19H ATCC 881; assay type: functional
Mycolicibacterium phlei [12] = assay: In vitro activity of compound against rapidly growing Mycobacterium phlei 1289; assay type: functional; outline: as §1
Mycobacterium marinum [13] = assay: In vitro activity of compound against slowly growing Mycobacterium marinum 1394; assay type: functional; outline: as §1
Streptococcus pyogenes [14] = assay: Inhibitory concentration of compound against Streptococcus pyogenus septicemia in the mouse, administarted in OS route; assay type: functional
Outline: (§4)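 Male and female CD1 mice (18-22 g) were infected ip with S. pyogenes C203, with the challenge set so untreated mice died within 48 h. Groups of five received a single treatment immediately after infection. ED50 was calculated from the percentage surviving at each dose on day 10.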

Mycobacterium xenopi [15] = assay: In vitro activity of compound against slowly growing Mycobacterium xenopi 556; assay type: functional; outline: as §1
[16] = test system: Mycobacterium scrofulaceum; assay: In vitro activity of compound against slowly growing Mycobacterium scrofulaceum 1297; assay type: functional; outline: as §1
Mycobacterium gordonae [17] = assay: In vitro activity of compound against slowly growing Mycobacterium gordonae 1294; assay type: functional; outline: as §1
[18] = test system: Mycolicibacterium fortuitum; assay: In vitro activity compound against rapidly growing Mycobacterium fortuitum 1302; assay type: functional; outline: as §1
[19] = test system: Mycobacterium scrofulaceum; assay: In vitro activity of compound against slowly growing Mycobacterium scrofulaceum 1292; assay type: functional; outline: as §1
[20] = test system: Mycolicibacterium flavescens; assay: In vitro activity of compound against rapidly growing Mycobacterium flavescens 1286; assay type: functional; outline: as §1
Mycobacterium xenopi [21] = assay: In vitro activity of compound against slowly growing Mycobacterium xenopi 554; assay type: functional; outline: as §1
[22] = test system: Staphylococcus epidermidis; assay: In vitro antibacterial activity of compound against Staphylococcus epidermidis ATCC 12228; assay type: functional; outline: as §3
[23] = test system: Mycolicibacterium fortuitum; assay: In vitro activity of compound against rapidly growing Mycobacterium fortuitum 1285; assay type: functional; outline: as §1
Klebsiella pneumoniae = assay: In vitro antibacterial activity of compound against Klebsiella pneumoniae ISM; assay type: functional
Staphylococcus aureus [24] = assay: Activity in the murine model (OS route) of Staphylococcus aureus tour septicemia; assay type: functional
Outline: (§5)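 Male and female CD1 mice (18-22 g) were infected ip with S. aureus Tour. The challenge was set so untreated mice died within 48 h. Groups were five mice, dosed once daily for 3 days starting immediately after infection. ED50 was calculated on day 10 from the percentage surviving at each dose.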

Mycobacterium marinum [25] = assay: In vitro activity of compound against slowly growing Mycobacterium marinum 1447; assay type: functional; outline: as §1
Mycobacterium marinum [26] = assay: In vitro activity of compound against slowly growing Mycobacterium marinum 1391; assay type: functional; outline: as §1
Neisseria gonorrhoeae = assay: In vitro antibacterial activity of compound against Neisseria gonorrhoeae ISM 68/126; assay type: functional
[27] = test system: Mycolicibacterium fortuitum; assay: In vitro activity of compound against rapidly growing Mycobacterium fortuitum 726; assay type: functional; outline: as §1
Mycolicibacterium phlei [28] = assay: In vitro activity of compound against rapidly growing Mycobacterium phlei 141; assay type: functional; outline: as §1
Mycobacterium avium = assay: 50% inhibition of the 20 Mycobacterium (MAC) avium complex clinical isolates; assay type: functional
Outline: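 Agar-dilution MICs, 2-fold dilutions over 128-0.0001 μg/mL, on Middlebrook 7H10 agar with 2% glycerol and 10% OADC. Organisms from Loevenstein-Jensen slants were grown in 7H9 broth with 0.5% Tween and 10% OADC, adjusted to McFarland no. 1, and spotted with a multipoint inoculator. Plates were sealed and incubated at 22, 30 or 37 °C for 4-20 days depending on strain.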

[29] = test system: Mycobacterium scrofulaceum; assay: In vitro activity of compound against slowly growing Mycobacterium scrofulaceum 1301; assay type: functional; outline: as §1
[30] = test system: Mycobacterium scrofulaceum; assay: In vitro activity of compound against slowly growing Mycobacterium scrofulaceum 1293; assay type: functional; outline: as §1
Mycobacterium marinum [31] = assay: In vitro activity of compound against slowly growing Mycobacterium marinum 1393; assay type: functional; outline: as §1
[32] = test system: Mycolicibacterium fortuitum; assay: In vitro activity of compound against rapidly growing Mycobacterium fortuitum 645; assay type: functional; outline: as §1
Streptococcus pyogenes [33] = assay: Inhibitory concentration of compound against Streptococcus pyogenus septicemia in the mouse, administarted in subcutaneous route; assay type: functional; details: sc; outline: as §4
Haemophilus influenzae = assay: In vitro antibacterial activity of compound against Haemophilus influenzae ATCC 19418; assay type: functional
Mycobacteroides chelonae = assay: In vitro activity of compound against rapidly growing Mycobacterium chelonae 1443
Staphylococcus aureus [34] = assay: Activity in the murine model (subcutaneous route) of Staphylococcus aureus tour septicemia; assay type: functional; details: sc; outline: as §5
Mycobacterium kansasii [35] = assay: In vitro activity of compound against slowly growing Mycobacterium kansasii 1299; assay type: functional; outline: as §1
Mycobacterium kansasii [36] = assay: In vitro activity compound against slowly growing Mycobacterium kansasii 1291; assay type: functional; outline: as §1
[37] = test system: Mycolicibacterium flavescens; assay: In vitro activity of compound against rapidly growing Mycobacterium flavescens 1284; assay type: functional; outline: as §1
Pseudomonas aeruginosa = assay: In vitro antibacterial activity of compound against Pseudomonas aeruginosa ATCC 10145; assay type: functional; outline: as §3
Mycolicibacterium phlei [38] = assay: In vitro activity of compound against rapidly growing Mycobacterium phlei 1283; assay type: functional; outline: as §1
Mycobacterium xenopi [39] = assay: In vitro activity compound against slowly growing Mycobacterium xenopi 1446; assay type: functional; outline: as §1
Mycobacterium kansasii [40] = assay: In vitro activity compound against slowly growing Mycobacterium kansasii 1298; assay type: functional; outline: as §1
Streptococcus pyogenes [41] = assay: Minimum inhibitory concentration of compound against Streptococcus pyogenus septicemia in the mouse; assay type: functional

## CO[C@H]1/C=C/O[C@@]2(C)Oc3c(C)c(O)c4c(O)c(c(/C=N/N5CCN(C)CC5)c(O)c4c3C2=O)NC(=O)/C(C)=C\C=C\[C@H](C)[C@H](O)[C@@H](C)[C@@H](O)[C@@H](C)[C@H](OC(C)=O)[C@@H]1C [RIFAMPIN]
Mycobacterium gordonae [1]
  MIC: 4 µg/mL (≈ 4.86 µM)
[2]
  MIC: 2 µg/mL (≈ 2.43 µM)
Streptococcus pneumoniae
  MIC: 0.063 µg/mL (≈ 0.0766 µM)
[3]
  MIC: 128 µg/mL (≈ 156 µM)
Escherichia coli
  MIC: 8 µg/mL (≈ 9.72 µM)
Streptococcus pyogenes [4]
  MIC: 0.063 µg/mL (≈ 0.0766 µM)
Enterococcus faecalis
  MIC: 1 µg/mL (≈ 1.22 µM)
Mycobacterium xenopi [5]
  MIC: 1 µg/mL (≈ 1.22 µM)
Staphylococcus aureus [6]
  MIC: 0.016 µg/mL (≈ 0.0194 µM)
Mycobacterium marinum [7]
  MIC: 1 µg/mL (≈ 1.22 µM)
[8]
  MIC: 0.25 µg/mL (≈ 0.304 µM)
[9]
  MIC: 128 µg/mL (≈ 156 µM)
Mycobacterium marinum [10]
  MIC: 2 µg/mL (≈ 2.43 µM)
Mycobacterium marinum [11]
  MIC: 0.5 µg/mL (≈ 0.608 µM)
Proteus vulgaris
  MIC: 8 µg/mL (≈ 9.72 µM)
Mycolicibacterium phlei [12]
  MIC: 8 µg/mL (≈ 9.72 µM)
Mycobacterium marinum [13]
  MIC: 0.5 µg/mL (≈ 0.608 µM)
Streptococcus pyogenes [14]
  ED50: 0.47 mg/kg
Mycobacterium xenopi [15]
  MIC: 1 µg/mL (≈ 1.22 µM)
[16]
  MIC: 0.125 µg/mL (≈ 0.152 µM)
Mycobacterium gordonae [17]
  MIC: 0.5 µg/mL (≈ 0.608 µM)
[18]
  MIC: 1 µg/mL (≈ 1.22 µM)
[19]
  MIC: 0.063 µg/mL (≈ 0.0766 µM)
[20]
  MIC: 0.25 µg/mL (≈ 0.304 µM)
Mycobacterium xenopi [21]
  MIC: 1 µg/mL (≈ 1.22 µM)
[22]
  MIC: 0.008 µg/mL (≈ 0.00972 µM)
[23]
  MIC: 4 µg/mL (≈ 4.86 µM)
Klebsiella pneumoniae
  MIC: 16 µg/mL (≈ 19.4 µM)
Staphylococcus aureus [24]
  ED50: 0.28 mg/kg
Mycobacterium marinum [25]
  MIC: 1 µg/mL (≈ 1.22 µM)
Mycobacterium marinum [26]
  MIC: 0.5 µg/mL (≈ 0.608 µM)
Neisseria gonorrhoeae
  MIC: 0.125 µg/mL (≈ 0.152 µM)
[27]
  MIC: 32 µg/mL (≈ 38.9 µM)
Mycolicibacterium phlei [28]
  MIC: 0.032 µg/mL (≈ 0.0389 µM)
Mycobacterium avium
  MIC50: 16 µg/mL (≈ 19.4 µM)
[29]
  MIC: 8 µg/mL (≈ 9.72 µM)
[30]
  MIC: 0.063 µg/mL (≈ 0.0766 µM)
Mycobacterium marinum [31]
  MIC: 0.5 µg/mL (≈ 0.608 µM)
[32]
  MIC: 4 µg/mL (≈ 4.86 µM)
Streptococcus pyogenes [33]
  ED50: 0.35 mg/kg
Haemophilus influenzae
  MIC: 0.125 µg/mL (≈ 0.152 µM)
Mycobacteroides chelonae
  MIC: > 128 µg/mL
Staphylococcus aureus [34]
  ED50: 0.09 mg/kg
Mycobacterium kansasii [35]
  MIC: 8 µg/mL (≈ 9.72 µM)
Mycobacterium kansasii [36]
  MIC: 16 µg/mL (≈ 19.4 µM)
[37]
  MIC: 128 µg/mL (≈ 156 µM)
Pseudomonas aeruginosa
  MIC: 8 µg/mL (≈ 9.72 µM)
Mycolicibacterium phlei [38]
  MIC: 0.25 µg/mL (≈ 0.304 µM)
Mycobacterium xenopi [39]
  MIC: 1 µg/mL (≈ 1.22 µM)
Mycobacterium kansasii [40]
  MIC: 0.125 µg/mL (≈ 0.152 µM)
Streptococcus pyogenes [41]
  MIC: 0.063 µg/mL (≈ 0.0766 µM)
